Data taken from ChEMBL document CHEMBL4689842, “EUbOPEN Chemogenomics Library wave 1” (2021).
Values joined by “and” are separate entries in the source; they are usually repeats but may differ in a detail not shown here. Equal entries are not always repeated.

Test system: Fibroblast
Test: Multiplex assay against human fibroblast
Assay type: toxicity, cell-based
Conditions: 1 µM, compound concentration 1 uM
Method in brief: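 Values for tubulin, mitochondrial-mass and membrane-permeability phenotypes are per cents of cells with healthy nuclei. These cells were identified by CellPathfinder machine-learning gating of live cells that had been stained at seeding with Hoechst33342, BioTracker Green Microtubule Cytoskeleton Dye, MitoTracker Red and Annexin V Alexa Fluor 680 and imaged on a CQ1 microscope at 37°C and 5% CO2 after compound addition. The gating first set Hoechst high-intensity objects apart from normal cells, then split normal cells into healthy, pyknosed or fragmented nuclei, and pyknosed cells into mitotic or apoptotic.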

Cn1cc(C2=C(c3cn(C4CCN(Cc5ccccn5)CC4)c4ccccc34)C(=O)NC2=O)c2ccccc21 [ENZASTAURIN]
Population Apoptotic (%) (12 h, replicate 1): 79% and 42% | Population Fragmented Nuclei (%) (12 h, replicate 1): 34% and 40% | Population Healthy Nuclei (%) (12 h, replicate 1): 49% and 35% | Population Membrane Permeable-Phenotype (%) (12 h, replicate 1): 8% and 7% | Population Mitotic Cells (%) (12 h, replicate 1): 20% and 57% | Population Normal (%) (12 h, replicate 1): 84% and 33% | Population Pyknosed Nuclei (%) (12 h, replicate 1): 15% and 23% | Total Cell Count (12 h, replicate 1): 220 and 479 | Population Apoptotic (%) (12 h, replicate 2): 66% and 55% | Population Fragmented Nuclei (%) (12 h, replicate 2): 70% and 45% | Population Healthy Nuclei (%) (12 h, replicate 2): 19% and 34% | Population Hoechst High Intensity Objects (%) (12 h, replicate 2): 30% and 51% | Population Membrane Permeable-Phenotype (%) (12 h, replicate 2): 16% and 0% | Population Mitochondria Different-Phenotype (%) (12 h, replicate 2): 25% and 60% | Population Mitotic Cells (%) (12 h, replicate 2): 33% and 44% | Population Normal (%) (12 h, replicate 2): 69% and 48% | Population Pyknosed Nuclei (%) (12 h, replicate 2): 9% and 20% | Total Cell Count (12 h, replicate 2): 88 and 91 | Population Apoptotic (%) (24 h, replicate 1): 64% and 73% | Population Fragmented Nuclei (%) (24 h, replicate 1): 47% and 27% | Population Healthy Nuclei (%) (24 h, replicate 1): 23% and 58% | Population Membrane Permeable-Phenotype (%) (24 h, replicate 1): 6% and 3% | Population Mitotic Cells (%) (24 h, replicate 1): 35% and 26% | Population Normal (%) (24 h, replicate 1): 28% and 83% | Population Pyknosed Nuclei (%) (24 h, replicate 1): 28% and 13% | Total Cell Count (24 h, replicate 1): 427 and 225 | Population Apoptotic (%) (24 h, replicate 2): 33% and 90% | Population Fragmented Nuclei (%) (24 h, replicate 2): 67% and 50% | Population Healthy Nuclei (%) (24 h, replicate 2): 26% and 19% | Population Hoechst High Intensity Objects (%) (24 h, replicate 2): 34% and 50% | Population Membrane Permeable-Phenotype (%) (24 h, replicate 2): 7% and 14% | Population Normal (%) (24 h, replicate 2): 65% and 49% | Total Cell Count (24 h, replicate 2): 75 and 73
